# The source made the active and inactive calls. No cut-off for these calls is given here.
# What was measured:
# CCD-1095SK = assay: Induction of glycosaminoglycan chains priming in human CCD-1095SK cells using [35S]-Sulfate after 30 mins by beta counting; assay type: functional, cell-based
# How it was run: (§1)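 Confluent monolayers incubated with xylosides in low-sulfate labeling medium with 2 mM glutamine and 20 µCi/mL [35S]sulfate; xylosides diluted from 20 mM stocks in Me2SO/water 1:1. Medium collected, labeled polyanions captured on DEAE-cellulose, free primed GAG chains separated from PG on Octyl-Sepharose. Ethanol-precipitated, sized by Superose 6 gel-permeation FPLC, radioactivity counted by beta counter.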
# HCC70 [1] = assay: Induction of glycosaminoglycan chains priming from beta-D-xylopyranoside in human HCC70 cells using [35S]-Sulfate after 30 mins by beta counting; assay type: functional, cell-based; how it was run: as §1
# [2] = Antiproliferative activity against human CCD-1095SK cells after 96 hrs by crystal violet staining method; assay type: cell-based; settings: for GI50 at 96 h: CCD-1095SK cells, read-out: ED50
# How it was run: (§2)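 Normal breast fibroblasts (CCD-1095Sk) or HCC70 breast carcinoma cells seeded at 5000 cells/well, in MEM or RPMI-1640 with 10% fetal calf serum. After 24 h, switched to serum-free Ham's F-12 with insulin (10 µg/mL) and transferrin (25 µg/mL) plus increasing xyloside concentrations, 96 h total. Fixed in 1% glutaraldehyde, stained with 0.1% crystal violet, lysed in 1% Triton X-100, read at A600. ED50 taken from % of untreated growth.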
# HCC70 [3] = assay: Antiproliferative activity against human HCC70 cells after 96 hrs by crystal violet staining method; assay type: functional; settings: read-out: ED50 (the source's name); how it was run: as §2
# HCC70 [4] = assay: Inhibition of endogenous proteoglycans production in human HCC70 cells at 0.1 mM; assay type: functional
# HCC70 [5] = assay: Inhibition of glycosaminoglycan chains priming from beta-D-xylopyranoside in human HCC70 cells at 0.1 mM; assay type: functional
SMILES,Activity (CCD-1095SK),Activity (HCC70 [1]),GI50 at 96 h [2],"EC50 (HCC70 [3]; Homo sapiens, HCC70, 96 h)",inhibition at 100 µM (HCC70 [4]),"GI50 ([2]; ccd-1095sk, 96 h, read-out: ED50 (the source's name))",EC50 (HCC70 [3]),inhibition at 100 µM (HCC70 [5])
O[C@H]1[C@H](Oc2ccc3ccccc3c2)OC[C@@H](O)[C@@H]1F,inactive,inactive,72 µM,94 µM,,,,
O[C@H]1[C@H](Oc2ccc3ccccc3c2)OC[C@@H](O)[C@H]1O,inactive,inactive,182 µM,178 µM,,,,
O[C@@H]1CO[C@@H](Oc2ccc3ccccc3c2)C[C@H]1O,inactive,inactive,19 µM,228 µM,,,,
O[C@@H]1[C@@H](F)[C@H](Oc2ccc3ccccc3c2)OC[C@H]1O,inactive,inactive,12 µM,22 µM,,,,
CO[C@@H]1CO[C@@H](Oc2ccc3ccccc3c2)[C@H](O)[C@H]1O,inactive,inactive,93 µM,135 µM,,,,
O[C@@H]1[C@@H](O)[C@H](Oc2ccc3ccccc3c2)OC[C@@H]1O,inactive,inactive,48 µM,371 µM,,,,
O[C@H]1[C@H](Oc2ccc3ccccc3c2)OCC[C@@H]1O,inactive,inactive,285 µM,284 µM,24%,,,
CO[C@H]1[C@H](Oc2ccc3ccccc3c2)OC[C@@H](O)[C@@H]1O,inactive,inactive,55 µM,127 µM,,,,
CO[C@@H]1[C@@H](O)[C@H](Oc2ccc3ccccc3c2)OC[C@H]1O,inactive,inactive,17 µM,145 µM,,,,
O[C@@H]1CO[C@@H](Oc2ccc3ccccc3c2)[C@H](O)C1,inactive,inactive,79 µM,179 µM,,,,
Oc1ccc2cc(O[C@@H]3OC[C@@H](O)[C@H](O)[C@H]3O)ccc2c1,Active,Active,,,,,,
O[C@@H]1[C@@H](O)[C@H](Oc2ccc3ccccc3c2)OC[C@H]1O (stereo in doubt; 1b),Active,Active,,,,243 µM,91 µM,
O[C@@H]1[C@@H](O)[C@H](Oc2ccc3ccccc3c2)OC[C@H]1F,inactive,inactive,32 µM,37 µM,33%,,,23%

# Reference: ChEMBL document CHEMBL1800020, “Synthesis, conformation and biology of naphthoxylosides” (Bioorg Med Chem, 2011)
